From ChEMBL document CHEMBL1146219, “Synthesis and evaluation of novel radioiodinated benzamides for malignant melanoma” (J Med Chem, 2007)

What was measured:
[1] = biological target: Sigma non-opioid intracellular receptor 1 (Cavia porcellus, UniProt Q60492); assay: Displacement of [3H](+)-pentazocine from sigma 1 receptor in guinea pig brain membrane; assay type: cell membranes
How it was run: (§1)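 Guinea pig brain membranes, incubated in duplicate for 2 h at 25 °C in Tris-HCl pH 8.0. Benzamide 10⁻¹⁰ to […] against 2 nM [³H]-(+)-pentazocine (σ₁) or 2 nM [³H]DTG plus 100 nM (+)-pentazocine (σ₂). Nonspecific binding defined with 1 µM haloperidol. GF/B filtration, bound activity by β-scintillation counting, giving IC50 then Ki. Full curves run only where 10⁻⁵ M inhibited >90%.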

[2] = Displacement of [3H]DTG from sigma 2 receptor in guinea pig brain membrane; assay type: cell membranes, Cavia porcellus; how it was run: as §1
[3] = Lipophilicity, log P at pH 7.5; assay type: physicochemical; settings: buffer
[4] = system: Lung; assay: Biodistribution in lung of B16F0 tumor bearing C57BL/6J mouse at 0.37-0.74 MBq, iv after 6 hrs; assay type: ADME, organism-based; settings: in vivo
How it was run: (§2)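 Female C57BL/6J mice (15-18 g) were given B16F0 cells subcutaneously in the left flank (0.1 mL of 3 × 10⁶ viable cells/mL in Ca²⁺/Mg²⁺-free PBS) at 6-7 weeks and used after ten days. [¹²³I]benzamide (0.37-0.74 MBq, 100 µL, saline) was injected via the tail vein. Groups of n = 5 were killed by CO₂ and cervical dislocation. Organs were weighed and γ-counted, and the carcass was counted too.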

[5] = system: Kidney; assay: Biodistribution in kidney of B16F0 tumor bearing C57BL/6J mouse at 0.37-0.74 MBq, iv after 6 hrs; assay type: ADME, organism-based; settings: in vivo; how it was run: as §2
[6] = system: Blood; assay: Biodistribution in blood of B16F0 tumor bearing C57BL/6J mouse at 0.37-0.74 MBq, iv after 1 hr; assay type: ADME, organism-based; settings: in vivo; how it was run: as §2
[7] = system: Lung; assay: Biodistribution in lung of B16F0 tumor bearing C57BL/6J mouse at 0.37-0.74 MBq, iv after 24 hrs; assay type: ADME, organism-based; settings: in vivo; how it was run: as §2
[8] = system: Liver; assay: Biodistribution in liver of B16F0 tumor bearing C57BL/6J mouse at 0.37-0.74 MBq, iv after 24 hrs; assay type: ADME, organism-based; settings: in vivo; how it was run: as §2
[9] = system: Kidney; assay: Biodistribution in kidney of B16F0 tumor bearing C57BL/6J mouse at 0.37-0.74 MBq, iv after 24 hrs; assay type: ADME, organism-based; settings: in vivo; how it was run: as §2
[10] = system: Blood; assay: Biodistribution in blood of B16F0 tumor bearing C57BL/6J mouse at 0.37-0.74 MBq, iv after 6 hrs; assay type: ADME, organism-based; settings: in vivo; how it was run: as §2
[11] = Biodistribution in melanoma of B16F0 tumor bearing C57BL/6J mouse at 0.37-0.74 MBq, iv after 6 hrs; assay type: ADME, organism-based, B16-F0; settings: in vivo
How it was run: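 Female C57BL/6J mice (15-18 g) carrying s.c. B16F0 flank tumors (0.1 mL of 3 × 10⁶ viable cells per mL in Ca²⁺/Mg²⁺-free PBS, inoculated at 6-7 weeks, used 10 days later). [¹²³I]tracer 0.37-0.74 MBq in saline, 100 µL, tail-vein i.v. Groups of n = 5 killed at 1-72 h. Organs weighed and γ-counted, carcass activity also counted, values as %ID/g.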

[12] = system: Heart; assay: Biodistribution in heart of B16F0 tumor bearing C57BL/6J mouse at 0.37-0.74 MBq, iv after 1 hr; assay type: ADME, organism-based; settings: in vivo; how it was run: as §2
[13] = system: Liver; assay: Biodistribution in liver of B16F0 tumor bearing C57BL/6J mouse at 0.37-0.74 MBq, iv after 1 hr; assay type: ADME, organism-based; settings: in vivo; how it was run: as §2
[14] = Biodistribution in melanoma of B16F0 tumor bearing C57BL/6J mouse at 0.37-0.74 MBq, iv after 24 hrs; assay type: ADME, organism-based, B16-F0; settings: in vivo; how it was run: as §2
[15] = system: Heart; assay: Biodistribution in heart of B16F0 tumor bearing C57BL/6J mouse at 0.37-0.74 MBq, iv after 6 hrs; assay type: ADME, organism-based; settings: in vivo; how it was run: as §2
[16] = system: Kidney; assay: Biodistribution in kidney of B16F0 tumor bearing C57BL/6J mouse at 0.37-0.74 MBq, iv after 1 hr; assay type: ADME, organism-based; settings: in vivo; how it was run: as §2
[17] = system: Liver; assay: Biodistribution in liver of B16F0 tumor bearing C57BL/6J mouse at 0.37-0.74 MBq, iv after 6 hrs; assay type: ADME, organism-based; settings: in vivo; how it was run: as §2
[18] = system: Brain; assay: Biodistribution in brain of B16F0 tumor bearing C57BL/6J mouse at 0.37-0.74 MBq, iv after 24 hrs; assay type: ADME, organism-based; settings: in vivo; how it was run: as §2
[19] = system: Heart; assay: Biodistribution in heart of B16F0 tumor bearing C57BL/6J mouse at 0.37-0.74 MBq, iv after 24 hrs; assay type: ADME, organism-based; settings: in vivo; how it was run: as §2
[20] = system: Brain; assay: Biodistribution in brain of B16F0 tumor bearing C57BL/6J mouse at 0.37-0.74 MBq, iv after 1 hr; assay type: ADME, organism-based; settings: in vivo; how it was run: as §2
[21] = system: Brain; assay: Biodistribution in brain of B16F0 tumor bearing C57BL/6J mouse at 0.37-0.74 MBq, iv after 6 hrs; assay type: ADME, organism-based; settings: in vivo; how it was run: as §2
[22] = system: Lung; assay: Biodistribution in lung of B16F0 tumor bearing C57BL/6J mouse at 0.37-0.74 MBq, iv after 1 hr; assay type: ADME, organism-based; settings: in vivo; how it was run: as §2
[23] = Biodistribution in melanoma of B16F0 tumor bearing C57BL/6J mouse at 0.37-0.74 MBq, iv after 1 hr; assay type: ADME, organism-based, B16-F0; settings: in vivo; how it was run: as §2
[24] = system: Blood; assay: Biodistribution in blood of B16F0 tumor bearing C57BL/6J mouse at 0.37-0.74 MBq, iv after 24 hrs; assay type: ADME, organism-based; settings: in vivo; how it was run: as §2

Chain of Sigma non-opioid intracellular receptor 1 (Q60492 whole entry): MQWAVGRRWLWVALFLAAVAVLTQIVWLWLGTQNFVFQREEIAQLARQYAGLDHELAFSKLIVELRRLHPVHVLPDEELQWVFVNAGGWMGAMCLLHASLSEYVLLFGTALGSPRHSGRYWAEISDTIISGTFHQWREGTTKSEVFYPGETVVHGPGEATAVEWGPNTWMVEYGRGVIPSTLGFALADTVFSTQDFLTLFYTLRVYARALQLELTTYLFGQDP

SMILES: CCN(CC)CCNC(=O)c1cc(I)c(NS(=O)(=O)c2ccc(C)cc2)cc1OC
- Ki [1]: 0.65 µM
- Ki [2]: > 100 µM
- logD [3]: 1.95

SMILES: CCN(CC)CCNC(=O)c1cc(I)c(NS(C)(=O)=O)cc1OC
- Ki [1]: 0.8 µM
- Ki [2]: 45 µM
- logD [3]: 0.82

SMILES: CCN(CC)CCNC(=O)c1cc(I)c(NC(C)=O)cc1OC
- Ki [1]: 1.65 µM
- Ki [2]: > 100 µM
- logD [3]: 1.54

SMILES: COc1cc(NC(C)=O)c([123I])cc1C(=O)NCCCCN(C)C(C)C
- Drug uptake [4]: 0.5 % ID/g
- Drug uptake [5]: 0.69 % ID/g
- Drug uptake [6]: 1.3 % ID/g
- Drug uptake [7]: 0.06 % ID/g
- Drug uptake [8]: 0.42 % ID/g
- Drug uptake [9]: 0.06 % ID/g
- Drug uptake [10]: 0.68 % ID/g
- Drug uptake [11]: 6 % ID/g
- Drug uptake [12]: 0.84 % ID/g
- Drug uptake [13]: 9.5 % ID/g
- Drug uptake [14]: 3.7 % ID/g
- Drug uptake [15]: 0.3 % ID/g
- Drug uptake [16]: 5.7 % ID/g
- Drug uptake [17]: 1.5 % ID/g
- Drug uptake [18]: 0.07 % ID/g
- Drug uptake [19]: 0.07 % ID/g
- Drug uptake [20]: 0.07 % ID/g
- Drug uptake [21]: 0.03 % ID/g
- Drug uptake [22]: 1.5 % ID/g
- Drug uptake [23]: 5.5 % ID/g
- Drug uptake [24]: 0.02 % ID/g
